FN deposition inh – fibronectin deposition inhibition; AID 743247; AH1F fibroblasts, Alexa488-fibronectin deposition fluorescence, overnight; inhibition, % at 12.6 µM; 0.086% of 350,000 active;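 active = mean inhibition across replicates of 30% or more, regardless of how many single replicates reach that level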
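Material: AH1F fibroblast monolayer depositing Alexa488-labelled fibronectin into matrix | Input: 10000 AH1F cells/well | Medium: DMEM plus 2% serum, read in PBS | Reagent: Alexa488-fibronectin, 24 nM final in well | Compound dosing: One dose per compound, pinned | Schedule: 1 h adhesion, overnight exposure | Measured by: Fluorescence at 485 nm excitation, 525 nm emission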
CaV13 FRET inh – Primary screen for inhibitors of IQ motif and Ca2+-dependent inactivation inhibitor domain binding in CACNA1D, Förster resonance energy transfer in living cells, …. HEK cells, CFP/YFP FRET ICDI-IQ, plate reader, 10 min; percent FRET-ratio fall versus neutral wells. 0.098% of 340,000 active. inhibition, % at 12.3 µM;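 active = mean replicate inhibition of at least 30% and at least 1% of replicates passing that level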
SR-BI DiI inh – mouse SR-BI HDL lipid transfer inhibition; Q61009; ldlA[mSR-BI] CHO cells, DiI-HDL uptake fluorescence, 3 h; inhibition, % at 12.5 µM; 0.96% of 320,000 active; AID 488896;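 active = mean replicate inhibition of at least 70% and a set share of replicates each scoring 70 or more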
Target sequence (Q61009 whole entry, looked up): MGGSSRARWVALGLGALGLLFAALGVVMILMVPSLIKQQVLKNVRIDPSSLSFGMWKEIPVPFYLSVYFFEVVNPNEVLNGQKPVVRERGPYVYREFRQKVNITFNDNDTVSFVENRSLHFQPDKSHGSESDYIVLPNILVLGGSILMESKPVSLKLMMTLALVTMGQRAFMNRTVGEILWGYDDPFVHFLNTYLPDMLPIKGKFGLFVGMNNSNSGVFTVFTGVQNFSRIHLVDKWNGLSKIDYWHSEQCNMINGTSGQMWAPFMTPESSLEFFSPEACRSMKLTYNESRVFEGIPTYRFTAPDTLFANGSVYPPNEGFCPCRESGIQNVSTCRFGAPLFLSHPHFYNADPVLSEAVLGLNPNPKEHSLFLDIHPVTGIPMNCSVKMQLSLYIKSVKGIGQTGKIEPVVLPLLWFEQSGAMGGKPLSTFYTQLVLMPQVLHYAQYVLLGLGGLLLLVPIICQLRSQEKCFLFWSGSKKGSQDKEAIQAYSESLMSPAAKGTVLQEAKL
Efflux pump mplx – blocks antifungal efflux pumps in multiplex yeast assay; inhibition, % at 10 µM; S. cerevisiae Candida pump triplex, Nile Red efflux; 0.44% of 330,000 active; AID 485275;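 active = plate passing quality check with inhibition over a set limit, or well fluorescence over plate mean plus 4 SD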;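 also: Nile Red retained in pooled yeast measured as flow cytometry median fluorescence; higher means more Nile Red kept so more efflux inhibition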
SR-BI DiI-HDL act – SR-BI HDL lipid transfer activation | CHO ldlA[mSR-BI] cells, DiI-HDL uptake fluorescence, 3 h; 100 = double the neutral-control signal | activation, % at 12.5 µM | 0.096% of 320,000 active | AID 504775;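 active = mean replicate activation of at least 60% and every replicate at or above 60%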
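Material – SR-BI-overexpressing, LDLR-lacking CHO cells · Medium – BSA-supplemented, HEPES-buffered Ham's F12, pH 7.4 · Doses – single concentration · Times – compound with DiI-HDL co-incubation, 3 h at 37 °C · Measured by – bottom-read fluorescence, 550/595 nm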
Hits are given with their value. Sampled rows, rich in hits. Any-hit rate of the full collection: about 1.2%.

For COc1cc(C2=NOC(C(=O)N3CCCc4ccccc43)C2)cc(OC)c1OC (configuration not stated) the results were FN deposition inh inactive, CaV13 FRET inh inactive, SR-BI DiI inh 81.8, Efflux pump mplx inactive and SR-BI DiI-HDL act inactive.
COc1ccc(NC(=O)Cc2csc(NC(=O)Nc3ccccc3OC)n2)c(OC)c1 was read as FN deposition inh inactive, CaV13 FRET inh inactive, SR-BI DiI inh inactive, Efflux pump mplx inactive and SR-BI DiI-HDL act inactive.
Screening CC1CCN(Cc2c(C(=O)N/N=C/c3cc(Cl)ccc3O)nnn2-c2nonc2N)CC1 returned FN deposition inh inactive, CaV13 FRET inh inactive, SR-BI DiI inh inactive, Efflux pump mplx inactive and SR-BI DiI-HDL act inactive.
For CC(=O)Nc1ccc(NC(=O)c2ccc(NC(=O)c3ccccc3)cc2)cc1 the results were SR-BI DiI inh inactive, Efflux pump mplx inactive and SR-BI DiI-HDL act inactive.
For CCC(=O)Nc1ccc2c(c1)OC[C@H](C)N(CCc1ccccc1)C[C@H](C)[C@H](OC)CN(C)C2=O the results were FN deposition inh inactive.
Cc1cc(C)n(-c2ccc(C(=O)Nc3nc4ccccc4s3)cc2)n1 was read as SR-BI DiI inh 70, Efflux pump mplx inactive and SR-BI DiI-HDL act inactive.
C[C@@H]1CCCCO[C@H](CN(C)C(=O)CCCN(C)C)[C@@H](C)CN([C@H](C)CO)C(=O)c2cc(NC(=O)CCCN(C)C)ccc2O1 was read as FN deposition inh inactive.
Screening N#Cc1ccc(-c2ccc([C@H]3[C@@H](CO)N4C(=O)CN(C(=O)C5CCC5)C[C@@H]34)cc2)cc1 returned FN deposition inh inactive.
`CN(/N=C/c1ccc(O)cc1O)c1nc(-c2ccccc2)cc(-c2ccccc2)n1` gave FN deposition inh inactive, CaV13 FRET inh inactive, SR-BI DiI inh 90, Efflux pump mplx inactive and SR-BI DiI-HDL act inactive.
Screening Cc1sc(NC(=O)/C=C/c2ccc(C(C)C)cc2)c(C#N)c1C returned FN deposition inh inactive, CaV13 FRET inh inactive, SR-BI DiI inh 78, Efflux pump mplx inactive and SR-BI DiI-HDL act inactive.
For CC1CCN(Cc2c(C(=O)N/N=C/c3cc(Br)ccc3O)nnn2-c2nonc2N)CC1 the results were FN deposition inh inactive, CaV13 FRET inh inactive, SR-BI DiI inh 103, Efflux pump mplx inactive and SR-BI DiI-HDL act inactive.
Screening COc1cccc(-c2nc(N3CCCCC3C)c3ccccc3n2)c1O (configuration not stated) returned FN deposition inh inactive, CaV13 FRET inh inactive, SR-BI DiI inh inactive, Efflux pump mplx inactive and SR-BI DiI-HDL act inactive.
For Cc1ccc(S(=O)(=O)Nc2cccc3cccnc23)c([N+](=O)[O-])c1 the results were FN deposition inh 34.5, CaV13 FRET inh inactive, SR-BI DiI inh inactive, Efflux pump mplx inactive and SR-BI DiI-HDL act inactive.
Screening O=C(NNc1ccnc2cc(Cl)ccc12)C1CCCCC1 returned FN deposition inh inactive, CaV13 FRET inh inactive, SR-BI DiI inh inactive, Efflux pump mplx inactive and SR-BI DiI-HDL act inactive.
For Cc1oc(/N=C/c2ccc(F)cc2)c(C#N)c1C the results were FN deposition inh inactive, CaV13 FRET inh 82.3, SR-BI DiI inh inactive, Efflux pump mplx inactive and SR-BI DiI-HDL act inactive.
For COCCCNC(=S)N1CCCN(c2nc3cc(C)c(C)cc3cc2C#N)CC1 the results were FN deposition inh inactive, SR-BI DiI inh inactive, Efflux pump mplx inactive and SR-BI DiI-HDL act inactive.
`COc1cccc(-c2cc(C(=O)Nc3nc4ccccc4s3)c3ccccc3n2)c1` gave SR-BI DiI inh 88, Efflux pump mplx inactive and SR-BI DiI-HDL act inactive.
`Cc1ccc(C(=O)NNC(=O)c2cc3ccccc3cc2O)cc1` gave FN deposition inh inactive, CaV13 FRET inh inactive, SR-BI DiI inh 123, Efflux pump mplx inactive and SR-BI DiI-HDL act inactive.
Screening O=[N+]([O-])c1cccc(-c2nc(-c3cccs3)c(-c3cccs3)[nH]2)c1 returned FN deposition inh inactive, CaV13 FRET inh inactive, SR-BI DiI inh 90.9, Efflux pump mplx inactive and SR-BI DiI-HDL act inactive.
Screening COc1ccc(C(=O)n2nc(C)cc2Nc2ccccc2)cc1 returned SR-BI DiI inh 76.6, Efflux pump mplx inactive and SR-BI DiI-HDL act inactive.
O=C(NCc1ccccc1)c1ccc(-c2cn[nH]c2)c2ccoc12 was read as FN deposition inh 35 and CaV13 FRET inh inactive.
O=C(C[C@H]1CC[C@@H]2[C@H](COC[C@H](O)CN2C(=O)c2ccc(F)cc2)O1)Nc1ccc(-c2ccccc2)cc1 was read as FN deposition inh inactive.
For CC(=O)Oc1ccc(C(=O)Nc2cccc(C(=O)c3ccc(C)c(C)c3)c2)cc1 the results were FN deposition inh inactive, CaV13 FRET inh inactive, SR-BI DiI inh 84, Efflux pump mplx inactive and SR-BI DiI-HDL act inactive.
`COc1ccc2nc(NC(=O)CCc3cc(OC)c(OC)c(OC)c3)sc2c1` gave FN deposition inh inactive, CaV13 FRET inh inactive, SR-BI DiI inh 72, Efflux pump mplx inactive and SR-BI DiI-HDL act inactive.
CCOC(=O)/C(=N\Nc1ccc(Cl)cc1)c1csc(Nc2ccccc2)n1 was read as FN deposition inh inactive, CaV13 FRET inh inactive, SR-BI DiI inh 110, Efflux pump mplx inactive and SR-BI DiI-HDL act inactive.
`CC(C)(C)OC(=O)NCCCC[C@H](NC(=O)c1[nH]cnc1C(=O)N[C@@H](Cc1ccccc1)C(=O)OC(C)(C)C)C(=O)OC(C)(C)C` gave FN deposition inh inactive, CaV13 FRET inh inactive, SR-BI DiI inh inactive, Efflux pump mplx inactive and SR-BI DiI-HDL act 64.0.
Screening O=C(C[n+]1ccc(-c2cc(C(=O)Nc3cccc(C(F)(F)F)c3)c3ccccc3n2)cc1)c1cccc([N+](=O)[O-])c1 returned FN deposition inh inactive, CaV13 FRET inh inactive, SR-BI DiI inh 87, Efflux pump mplx inactive and SR-BI DiI-HDL act inactive.
For COc1cccc(-c2nc(NC3CCCC3)c3ccccc3n2)c1O the results were FN deposition inh inactive, CaV13 FRET inh inactive, SR-BI DiI inh 83, Efflux pump mplx inactive and SR-BI DiI-HDL act inactive.
Cc1ccc(C(=O)N/N=C\c2ccc(-c3ccc([N+](=O)[O-])cc3)o2)cn1 was read as FN deposition inh inactive, CaV13 FRET inh inactive and Efflux pump mplx inactive.
CCOC(=O)/C(=N\Nc1ccc(OC)cc1)c1csc(Nc2ccccc2)n1 was read as CaV13 FRET inh inactive, SR-BI DiI inh 99, Efflux pump mplx inactive and SR-BI DiI-HDL act inactive.
For C[C@@H]1CN([C@H](C)CO)C(=O)c2ccccc2-c2ccccc2CO[C@@H]1CN(C)C(=O)Oc1ccccc1 the results were FN deposition inh inactive.
For N#C[C@@H]1[C@H](c2ccccc2C2=CCCC2)[C@@H](CO)N1C(=O)c1ccccn1 the results were FN deposition inh inactive.
CNC(=O)C[C@H]1CC[C@H]2[C@@H](COC[C@H](O)CN2C(=O)Nc2ccc3c(c2)OCO3)O1 was read as FN deposition inh inactive.
For CC(=O)c1sc(N/N=C\c2c(O)ccc3ccccc23)nc1C the results were FN deposition inh inactive, CaV13 FRET inh inactive, SR-BI DiI inh 97.1, Efflux pump mplx inactive and SR-BI DiI-HDL act inactive.

Screening results deposited in PubChem by several laboratories.
